Assays:
HeLa and glioma cells = details: cited from earlier work
CLL cells = assay: MTT cell viability assay in primary CLL samples; assay type: cell-based, human; details: six fresh primary CLL patient samples, 24 hours with 0-20 μM peptide
Procedure, shortened: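 Human PBMCs isolated from fresh patient blood by density centrifugation and kept in RPMI 1640 with 10% FBS and penicillin/streptomycin. Seeded at 3 × 10^5 cells/well with 0–20 µmol/l unlabelled test peptide under tissue-culture conditions, then MTT read-out. Viability expressed as percentage of untreated controls.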

Q: With FFLIPKG-R8 as the substance, how does the “Cell uptake and distribution (in words)” value (HeLa and glioma cells) read?
A: Its value is “diffusely label the cytoplasm within five minutes”.

Q: With “NH2-asrslhslaG-Ahx-rrrrrrrrGC-COOH [asr-a-r8]” as the substance, how does the “Cell viability (in words)” value (CLL cells) read?
A: Its value is “no loss of viability”.

Source: paper PMC3232455 (Molecular therapy : the journal of the American Society of …, 2011)
